Experimental data published in ChEMBL document CHEMBL4321819, “Simple Structural Modifications Converting a Bona fide MDM2 PROTAC Degrader into a Molecular Glue Molecule: A Cautionary Tale in the Design of PROTAC Degraders” (J Med Chem, 2019).
Active and inactive are the calls of the source. The calls are words filed in the database; no cut-off is given here.

How the values were obtained:
[1] = (§1) Antiproliferative activity against human RS4:11/IRMI-2 cells harboring p53 hotspot mutation Y236H/R249G assessed as cell growth inhibition after 4 days by WST-8 assay; type: functional, cell-based; details: RS4-11, 96 h
Method in brief: (§2)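 Leukemia cells seeded at 10000–20000 cells/well, breast cancer lines at 5000–10000 cells/well. Serially diluted compound added, then 4 days at 37 °C, 5% CO2. Growth read with WST-8 reagent after at least 1 h, absorbance at 450 nm. RS4;11, MOLM-13 and breast lines were grown in RPMI 1640; MV-4-11 and HL-60 in IMDM; all with 10% FBS. Mean ± SE, at least three independent experiments.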

[2] = molecular target: T1, Protein cereblon/Eukaryotic peptide chain release factor GTP-binding subunit ERF3A/DNA damage-binding protein 1/Cullin-4A (Homo sapiens) (UniProt Q96SW2+Q16531+Q13619+P15170); assay: Protac activity at GSPT1/CUL4/DDB1/CRBN in human RS4:11 cells expressing wild type p53 assessed as decrease in GSPT1 protein level at 1 to 3 uM after 24 hrs by Western blot analysis; type: cell-based
Method in brief: (§3)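 RS4;11 (wild-type p53) or RS4;11/IRMI-2 (MDM2 inhibitor-resistant derivative, mutant p53) cells kept in RPMI 1640 with 10% FBS at 37 °C, 5% CO₂. 2×10^6 cells/well treated at the indicated concentrations and times, then lysed in ice-cold lysis buffer with protease inhibitor. GSPT1 detected by Western blot with a specific antibody.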

[3] = molecular target: T1, Protein cereblon/Eukaryotic peptide chain release factor GTP-binding subunit ERF3A/DNA damage-binding protein 1/Cullin-4A (Homo sapiens); assay: Protac activity at GSPT1/CUL4/DDB1/CRBN in human RS4:11/IRMI-2 cells harboring p53 hotspot mutation Y236H/R249G assessed as decrease in GSPT1 protein level at 1 to 3 uM after 24 hrs by Western blot analysis; type: cell-based; method in brief: as §3
[4] = molecular target: Eukaryotic peptide chain release factor GTP-binding subunit ERF3A (Homo sapiens, UniProt P15170); assay: Induction of GSPT1 degradation in human RS4:11 cells measured after 24 hrs by Western blot analysis; type: cell-based
[5] = test system: RS4-11; assay: Antiproliferative activity against human RS4:11 cells expressing wild type p53 assessed as cell growth inhibition after 4 days by WST-8 assay; type: functional, cell-based; details: RS4-11, 96 h; method in brief: as §2
[6] = test system: RS4-11; assay: Antiproliferative activity against human RS4:11 cells expressing wild type p53 assessed as MDM2-independent cell growth inhibition after 4 days by WST-8 assay; type: functional, cell-based; details: RS4-11, 96 h; method in brief: as §2
[7] = Antiproliferative activity against human RS4:11/IRMI-2 cells harboring p53 hotspot mutation Y236H/R249G assessed as MDM2-independent cell growth inhibition after 4 days by WST-8 assay; type: functional, cell-based; details: RS4-11, 96 h; method in brief: as §2
[8] = molecular target: T2, E3 ubiquitin-protein ligase Mdm2 (Homo sapiens, UniProt Q00987); assay: Displacement of PMDM6-F fluorescent probe from human recombinant His-tagged MDM2 (1 to 118 residues) after 15 mins by fluorescence polarization assay
Method in brief: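 Recombinant human His-tagged MDM2 (residues 1–118) with a FAM-labelled p53-based peptide as fluorescent probe; competitive fluorescence-polarization binding. Mean ± standard error from at least three independent experiments.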
Target sequence in this assay (Q00987 whole entry, the tested form may be a part): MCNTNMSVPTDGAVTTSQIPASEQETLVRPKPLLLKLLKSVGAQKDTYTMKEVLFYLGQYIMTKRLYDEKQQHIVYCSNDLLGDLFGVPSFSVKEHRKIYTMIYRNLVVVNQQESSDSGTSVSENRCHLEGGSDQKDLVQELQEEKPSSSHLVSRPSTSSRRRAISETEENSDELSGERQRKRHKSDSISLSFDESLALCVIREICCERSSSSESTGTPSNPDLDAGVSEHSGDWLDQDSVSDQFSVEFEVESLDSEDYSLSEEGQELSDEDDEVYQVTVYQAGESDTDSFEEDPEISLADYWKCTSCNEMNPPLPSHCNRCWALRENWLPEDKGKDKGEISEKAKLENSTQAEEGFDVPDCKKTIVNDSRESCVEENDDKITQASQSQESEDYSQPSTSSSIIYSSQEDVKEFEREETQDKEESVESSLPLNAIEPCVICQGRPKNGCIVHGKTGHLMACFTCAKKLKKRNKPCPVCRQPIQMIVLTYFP

[9] = test system: MDA-MB-231; assay: Antiproliferative activity against human MDA-MB-231 cells transfected with CRBN siRNA LQ-021086-10-0002 assessed as cell growth inhibition after 4 days by WST-8 assay; type: functional, cell-based; details: MDA-MB-231, 72 h, in the assay text read “after 3 days” for “after 4 days”
Method in brief: (§4)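 MDA-MB-231 or MDA-MB-468 cells transfected for 2 days using Lipofectamine RNAiMAX with MDM2 siRNA, one of two CRBN siRNAs, or non-targeting control siRNA. Compound then added and growth read by WST-8 at 450 nm.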

[10] = test system: MDA-MB-231; assay: Antiproliferative activity against human MDA-MB-231 cells transfected with CRBN siRNA LQ-021086-11-0002 assessed as cell growth inhibition after 4 days by WST-8 assay; type: functional, cell-based; details: MDA-MB-231, 96 h; method in brief: as §4
[11] = test system: MDA-MB-468; assay: Antiproliferative activity against human MDA-MB-468 cells transfected with CRBN siRNA LQ-021086-10-0002 assessed as cell growth inhibition after 4 days by WST-8 assay; type: functional, cell-based; details: MDA-MB-468, 96 h; method in brief: as §4
[12] = test system: MDA-MB-468; assay: Antiproliferative activity against human MDA-MB-468 cells transfected with CRBN siRNA LQ-021086-11-0002 assessed as cell growth inhibition after 4 days by WST-8 assay; type: functional, cell-based; details: MDA-MB-468, 96 h; method in brief: as §4
[13] = test system: MDA-MB-231; assay: Antiproliferative activity against human MDA-MB-231 cells assessed as cell growth inhibition after 4 days in presence of control siRNA for 3 days followed by compound treatment by WST-8 assay; type: functional, cell-based
[14] = test system: MDA-MB-468; assay: Antiproliferative activity against human MDA-MB-468 cells assessed as cell growth inhibition after 4 days in presence of control siRNA for 3 days followed by compound treatment by WST-8 assay; type: functional, cell-based
[15] = test system: MOLM-13; assay: Antiproliferative activity against human MOLM13 cells expressing wild type p53 assessed as cell growth inhibition after 4 days by WST-8 assay; type: functional, cell-based; details: MOLM-13, 96 h; method in brief: as §2
[16] = test system: MDA-MB-468; assay: Antiproliferative activity against human MDA-MB-468 cells transfected with MDM2 siRNA assessed as cell growth inhibition after 4 days by WST-8 assay; type: functional, cell-based; details: MDA-MB-468, 96 h; method in brief: as §4
[17] = species on record: Homo sapiens; assay: as §1; type: functional, cell-based; method in brief: as §2
[18] = test system: MDA-MB-231; assay: Antiproliferative activity against human MDA-MB-231 cells harboring mutant p53 assessed as cell growth inhibition without interaction with cereblon after 4 days by WST-8 assay; type: functional, cell-based; details: MDA-MB-231, 96 h
[19] = molecular target: T1, Protein cereblon/Eukaryotic peptide chain release factor GTP-binding subunit ERF3A/DNA damage-binding protein 1/Cullin-4A (Homo sapiens); assay: Protac activity at GSPT1/CUL4/DDB1/CRBN in human RS4:11/IRMI-2 cells harboring p53 hotspot mutation Y236H/R249G assessed as decrease in GSPT1 protein level after 2 hrs by Western blot analysis; type: cell-based; method in brief: as §3
[20] = test system: MDA-MB-468; assay: Antiproliferative activity against human MDA-MB-468 cells harboring mutant p53 assessed as cell growth inhibition without interaction with cereblon after 4 days by WST-8 assay; type: functional, cell-based; details: MDA-MB-468, 96 h
[21] = test system: MDA-MB-468; assay: Antiproliferative activity against human MDA-MB-468 cells assessed as cell growth inhibition after 4 days in presence of control siRNA for 2 days followed by compound treatment by WST-8 assay; type: functional, cell-based; method in brief: as §4
[22] = test system: HL-60; assay: Antiproliferative activity against human HL60 cells with lack of p53 assessed as cell growth inhibition after 4 days by WST-8 assay; type: functional, cell-based; method in brief: as §2
[23] = test system: MDA-MB-231; assay: Antiproliferative activity against human MDA-MB-231 cells assessed as cell growth inhibition after 4 days in presence of control siRNA for 2 days followed by compound treatment by WST-8 assay; type: functional, cell-based; method in brief: as §4
[24] = Antiproliferative activity against human RS4:11/IRMI-2 cells harboring p53 hotspot mutation Y236H/R249G assessed as cell growth inhibition without interaction with cereblon after 4 days by WST-8 assay; type: functional, cell-based; details: RS4-11, 96 h; method in brief: as §2
[25] = molecular target: T2, E3 ubiquitin-protein ligase Mdm2; assay: Induction of MDM2 degradation in human RS4:11 cells assessed as upregulation of MDM2 at 1000 to 3000 nM after 1 hr by Western blot analysis; type: cell-based
Method in brief: (§5)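 Western blots of MDM2 and p53 protein were run on RS4;11 cells (wild-type p53) in RPMI 1640 with 10% FBS. 2×10^6 cells/well were treated at the indicated concentrations for 1 h or 2 h. Lysis was in ice-cold buffer with protease inhibitor, followed by probing with specific antibodies.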
Target sequence in this assay (Q00987 whole entry, looked up, the tested form may be a part): as the sequence (Q00987 whole entry, the tested form may be a part) above

[26] = molecular target: T2, E3 ubiquitin-protein ligase Mdm2; assay: Induction of MDM2 degradation in human RS4:11 cells assessed as upregulation of p53 at 1000 to 3000 nM after 1 hr by Western blot analysis; type: cell-based; method in brief: as §5
Target sequence in this assay (Q00987 whole entry, looked up, the tested form may be a part): as the sequence (Q00987 whole entry, the tested form may be a part) above

[27] = molecular target: T1, Protein cereblon/Eukaryotic peptide chain release factor GTP-binding subunit ERF3A/DNA damage-binding protein 1/Cullin-4A (Homo sapiens); assay: Protac activity at GSPT1/CUL4/DDB1/CRBN in human RS4:11 cells expressing wild type p53 assessed as decrease in GSPT1 protein level after 2 hrs by Western blot analysis; type: cell-based; method in brief: as §3
[28] = test system: MDA-MB-468; assay: Antiproliferative activity against human MDA-MB-468 cells harboring mutant p53 assessed as cell growth inhibition after 4 days by WST-8 assay; type: functional, cell-based; method in brief: as §2
[29] = test system: MV4-11; assay: Antiproliferative activity against human MV4-11 cells expressing wild type p53 assessed as cell growth inhibition after 4 days by WST-8 assay; type: functional, cell-based; details: MV4-11, 96 h; method in brief: as §2
[30] = test system: RS4-11; assay: Antiproliferative activity against human RS4:11 cells expressing wild type p53 assessed as cell growth inhibition without interaction with cereblon after 4 days by WST-8 assay; type: functional, cell-based; details: RS4-11, 96 h; method in brief: as §2
[31] = test system: MDA-MB-231; assay: Antiproliferative activity against human MDA-MB-231 cells harboring mutant p53 assessed as cell growth inhibition after 4 days by WST-8 assay; type: functional, cell-based; method in brief: as §2
[32] = test system: MDA-MB-231; assay: Antiproliferative activity against human MDA-MB-231 cells transfected with MDM2 siRNA assessed as cell growth inhibition after 4 days by WST-8 assay; type: functional, cell-based; details: MDA-MB-231, 96 h; method in brief: as §4

T1 sequence (P15170 whole entry, looked up): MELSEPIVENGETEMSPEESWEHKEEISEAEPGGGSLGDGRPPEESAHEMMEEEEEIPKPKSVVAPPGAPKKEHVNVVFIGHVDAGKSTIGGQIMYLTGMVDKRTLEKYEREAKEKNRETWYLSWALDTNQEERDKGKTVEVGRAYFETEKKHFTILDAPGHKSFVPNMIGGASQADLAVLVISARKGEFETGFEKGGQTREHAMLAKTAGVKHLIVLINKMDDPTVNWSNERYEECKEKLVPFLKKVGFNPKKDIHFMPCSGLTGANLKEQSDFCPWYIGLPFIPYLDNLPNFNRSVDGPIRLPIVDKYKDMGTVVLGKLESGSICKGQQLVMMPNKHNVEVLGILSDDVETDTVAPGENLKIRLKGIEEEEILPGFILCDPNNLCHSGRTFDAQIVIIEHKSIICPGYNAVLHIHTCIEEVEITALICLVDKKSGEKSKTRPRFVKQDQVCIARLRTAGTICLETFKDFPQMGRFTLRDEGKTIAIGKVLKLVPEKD
T1 sequence (Q13619 whole entry, looked up): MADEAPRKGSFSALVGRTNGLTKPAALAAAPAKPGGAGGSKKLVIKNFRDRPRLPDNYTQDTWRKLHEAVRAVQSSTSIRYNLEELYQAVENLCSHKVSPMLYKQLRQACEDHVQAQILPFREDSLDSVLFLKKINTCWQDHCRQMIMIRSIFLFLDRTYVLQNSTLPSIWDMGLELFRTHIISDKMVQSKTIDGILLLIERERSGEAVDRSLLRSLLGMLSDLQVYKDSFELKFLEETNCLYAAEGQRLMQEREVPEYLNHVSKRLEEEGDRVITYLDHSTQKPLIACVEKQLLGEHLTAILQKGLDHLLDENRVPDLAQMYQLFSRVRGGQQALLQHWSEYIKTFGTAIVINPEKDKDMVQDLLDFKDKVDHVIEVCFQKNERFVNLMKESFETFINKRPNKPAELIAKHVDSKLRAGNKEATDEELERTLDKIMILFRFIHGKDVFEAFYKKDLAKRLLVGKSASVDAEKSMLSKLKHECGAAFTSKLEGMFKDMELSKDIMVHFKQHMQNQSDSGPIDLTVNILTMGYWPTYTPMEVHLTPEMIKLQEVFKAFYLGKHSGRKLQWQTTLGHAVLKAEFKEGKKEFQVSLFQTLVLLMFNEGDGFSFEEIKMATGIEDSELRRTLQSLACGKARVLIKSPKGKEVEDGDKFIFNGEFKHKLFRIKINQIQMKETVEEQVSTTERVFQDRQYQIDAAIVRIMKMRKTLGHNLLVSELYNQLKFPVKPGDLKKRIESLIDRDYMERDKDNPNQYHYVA
T1 sequence (Q16531 whole entry, looked up): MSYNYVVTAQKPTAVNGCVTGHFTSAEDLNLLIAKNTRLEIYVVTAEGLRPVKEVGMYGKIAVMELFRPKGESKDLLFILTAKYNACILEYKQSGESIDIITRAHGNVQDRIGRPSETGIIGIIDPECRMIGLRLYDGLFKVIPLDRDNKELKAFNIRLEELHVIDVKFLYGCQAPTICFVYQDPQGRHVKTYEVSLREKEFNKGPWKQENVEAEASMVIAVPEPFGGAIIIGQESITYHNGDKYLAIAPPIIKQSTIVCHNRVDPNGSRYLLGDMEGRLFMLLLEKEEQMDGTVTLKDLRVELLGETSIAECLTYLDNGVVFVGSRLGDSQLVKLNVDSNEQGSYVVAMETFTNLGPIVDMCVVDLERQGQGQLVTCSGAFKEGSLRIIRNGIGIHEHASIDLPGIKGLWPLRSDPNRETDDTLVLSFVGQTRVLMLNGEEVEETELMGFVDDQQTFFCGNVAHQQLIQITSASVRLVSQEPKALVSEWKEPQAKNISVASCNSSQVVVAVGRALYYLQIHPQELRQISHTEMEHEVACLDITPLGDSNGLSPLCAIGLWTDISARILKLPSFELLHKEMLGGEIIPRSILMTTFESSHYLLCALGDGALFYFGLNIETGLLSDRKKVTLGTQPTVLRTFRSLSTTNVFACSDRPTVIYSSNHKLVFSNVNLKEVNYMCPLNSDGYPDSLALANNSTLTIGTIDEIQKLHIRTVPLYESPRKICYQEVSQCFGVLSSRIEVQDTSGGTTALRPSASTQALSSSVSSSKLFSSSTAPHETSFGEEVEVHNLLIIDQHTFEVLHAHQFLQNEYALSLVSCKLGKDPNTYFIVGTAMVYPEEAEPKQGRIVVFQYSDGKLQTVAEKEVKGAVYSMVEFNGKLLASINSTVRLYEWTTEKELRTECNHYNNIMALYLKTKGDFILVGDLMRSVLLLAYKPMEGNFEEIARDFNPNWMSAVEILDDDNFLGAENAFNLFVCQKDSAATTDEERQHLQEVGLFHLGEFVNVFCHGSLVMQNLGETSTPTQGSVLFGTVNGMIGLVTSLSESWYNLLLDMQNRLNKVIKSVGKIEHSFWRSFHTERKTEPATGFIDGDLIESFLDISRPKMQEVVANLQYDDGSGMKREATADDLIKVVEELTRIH
T1 sequence (Q96SW2 whole entry, looked up): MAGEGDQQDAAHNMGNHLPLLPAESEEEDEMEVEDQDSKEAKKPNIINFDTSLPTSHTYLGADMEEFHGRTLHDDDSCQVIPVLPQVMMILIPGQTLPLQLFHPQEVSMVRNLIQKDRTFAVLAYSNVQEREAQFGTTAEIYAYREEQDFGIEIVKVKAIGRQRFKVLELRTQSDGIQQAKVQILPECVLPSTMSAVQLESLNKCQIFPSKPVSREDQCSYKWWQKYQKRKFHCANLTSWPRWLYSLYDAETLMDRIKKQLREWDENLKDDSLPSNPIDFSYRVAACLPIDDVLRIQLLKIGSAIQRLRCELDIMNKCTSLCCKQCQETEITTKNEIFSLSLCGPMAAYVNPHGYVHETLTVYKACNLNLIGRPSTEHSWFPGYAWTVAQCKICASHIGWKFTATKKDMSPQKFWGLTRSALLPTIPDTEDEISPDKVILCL
Eukaryotic peptide chain release factor GTP-binding subunit ERF3A, sequence (P15170 whole entry): as the sequence (P15170 whole entry, looked up) above

IC50 [6]	Structure (SMILES)	IC50 [1]	DC50 [4]	IC50 [5]	IC50 [7]	IC50 [8]	IC50 [9]	IC50 [10]	IC50 [11]	IC50 [12]	IC50 [13]	IC50 [14]	Activity [19]	Activity [27]	also measured
–	O=C1CCC(N2Cc3c(NC(=O)[C@@H]4NC5(CCCCC5)[C@@]5(C(=O)Nc6cc(Cl)ccc65)[C@H]4c4cccc(Cl)c4F)cccc3C2=O)C(=O)N1 (stereo partly specified)	2580 nM	2300 nM	760 nM	–	–	–	–	–	–	–	–	–	–	Activity [2]: Active; Activity [3]: Active
22.5 nM	O=C1CCC(N2Cc3c(CCCCCNC(=O)[C@@H]4NC5(CCCCC5)[C@@]5(C(=O)Nc6cc(Cl)ccc65)[C@H]4c4ccccc4)cccc3C2=O)C(=O)N1 (stereo partly specified)	–	–	–	22.4 nM	> 20000 nM	–	–	–	–	–	–	–	–	–
–	O=C(O)c1ccc(NC(=O)[C@@H]2NC3(CCCCC3)[C@@]3(C(=O)Nc4cc(Cl)ccc43)[C@H]2c2cccc(Cl)c2F)cc1	–	–	–	–	9.5 nM	> 3000 nM	> 3000 nM	> 3000 nM	> 3000 nM	> 3000 nM	> 3000 nM	–	–	–
48.6 nM	O=C1CCC(N2Cc3c(CCCCCNC(=O)[C@@H]4NC5(CCCCC5)[C@@]5(C(=O)Nc6ccccc65)[C@H]4c4ccccc4)cccc3C2=O)C(=O)N1 (stereo partly specified)	–	–	–	60.9 nM	> 20000 nM	–	–	–	–	–	–	–	–	–
–	O=C1CCC(N2Cc3c(CCCCNC(=O)[C@@H]4NC5(CCCCC5)[C@@]5(C(=O)Nc6cc(Cl)ccc65)[C@H]4c4cccc(Cl)c4F)cccc3C2=O)C(=O)N1 (stereo partly specified)	2.6 nM	1.1 nM	2.5 nM	–	–	–	–	–	–	–	–	Active	Active	–

Structure (SMILES)	IC50 [6]	IC50 [1]	DC50 [4]	IC50 [5]	IC50 [7]	IC50 [8]	IC50 [9]	IC50 [10]	IC50 [11]	IC50 [12]	IC50 [13]	IC50 [14]	Activity [19]	Activity [27]	also measured
CNC(=O)[C@@H]1NC2(CCCCC2)[C@@]2(C(=O)Nc3cc(Cl)ccc32)[C@H]1c1cccc(Cl)c1F	1490 nM	–	–	669 nM	> 10000 nM	48.1 nM	> 3000 nM	> 3000 nM	> 3000 nM	> 3000 nM	> 3000 nM	> 3000 nM	inactive	inactive	IC50 [15]: 1240 nM; IC50 [16]: > 10000 nM; growth inhibition (GI) [17]: inactive; IC50 [18]: > 10000 nM; IC50 [20]: > 10000 nM; IC50 [21]: > 10000 nM; growth inhibition (GI) [22]: inactive; IC50 [23]: > 10000 nM; IC50 [24]: 9580 nM; Activity [25]: inactive; Activity [26]: Active; growth inhibition (GI) [28]: inactive; IC50 [29]: 898 nM; IC50 [30]: 1110 nM; growth inhibition (GI) [31]: inactive; IC50 [32]: > 10000 nM
